This passage reports MIC results from ChEMBL document CHEMBL1151201, “Tolaasins A--E, five new lipodepsipeptides produced by Pseudomonas tolaasii” (2004).

One assay has as its system Rhizoctonia solani. Briefly: Antifungal activity against Rhizoctonia solani 1583 after 24 to 48 hrs by soft agar procedure. It counts as functional. The gist of the method:
(§1)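 Tolaasin stock solutions in distilled water were serially diluted 1:1 and applied as drops onto soft-agar lawns of the test organism. The endpoint recorded was the last dilution that still inhibited growth in the area where the drop was applied.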

For the next assay, the system named is Rhodotorula mucilaginosa. Briefly: Antifungal activity against Rhodotorula pilimanae ATCC 26423 after 24 to 48 hrs by soft agar procedure. Format: functional. An outline of the steps: as §1
The next assay has as its system Priestia megaterium. Put plainly: Antibacterial activity against Bacillus megaterium ITM 100 after 24 to 48 hrs by soft agar procedure. It counts as functional. An outline of the steps:
as §1

The next assay has as its system Rhodococcus fascians. Put plainly: Antibacterial activity against Rhodococcus fascians NCPPB3067 after 24 to 48 hrs by soft agar procedure. Format: functional, Rhodococcoides fascians. The gist of the method: as §1
A further assay relates to Escherichia coli. Put plainly: Antibacterial activity against Escherichia coli K-12 ITM103 after 24 to 48 hrs by soft agar procedure. It counts as functional. An outline of the steps:
as §1

The subject of assay [1] is Pectobacterium carotovorum. Briefly: Antibacterial activity against Erwinia carotovora subsp. carotovora ICMP 5702 after 24 to 48 hrs by soft agar procedure. It counts as functional, Pectobacterium carotovorum subsp. carotovorum. The gist of the method: as §1

In the case of `C/C=C(\NC(=O)[C@H](NC(=O)[C@H](CC(C)C)NC(=O)[C@@H](CCC(N)=O)NC(=O)[C@@H](NC(=O)[C@H](NC(=O)[C@@H](CC(C)C)NC(=O)[C@@H](CO)NC(=O)[C@H](NC(=O)[C@H](CC(C)C)NC(=O)[C@H](CO)NC(=O)[C@H]1CCCN1C(=O)/C(=C/C)NC(=O)CCCC(=O)O)C(C)C)C(C)C)C(C)C)C(C)C)C(=O)N[C@H]1C(=O)N[C@@H]([C@@H](C)CC)C(=O)N[C@@H](CCO)C(=O)N[C@H](CCN)C(=O)N[C@@H](CCCCN)C(=O)O[C@@H]1C` [TOLAASIN A], the MIC against Rhizoctonia solani was 1.28 µg; in the assay on Rhodotorula mucilaginosa, 5.12 µg; against Priestia megaterium, 1.28 µg; in the assay with Rhodococcus fascians, 1.28 µg; against Escherichia coli it was more than 5.12 µg; in assay [1], more than 5.12 µg.

`C/C=C(\NC(=O)[C@H](NC(=O)[C@H](CC(C)C)NC(=O)[C@@H](CCC(N)=O)NC(=O)[C@@H](NC(=O)[C@H](NC(=O)[C@@H](CC(C)C)NC(=O)[C@@H](CO)NC(=O)[C@H](NC(=O)[C@H](CC(C)C)NC(=O)[C@H](CO)NC(=O)[C@H]1CCCN1C(=O)/C(=C/C)NC(=O)CC(O)CCCCC)C(C)C)C(C)C)C(C)C)C(C)C)C(=O)N[C@H]1C(=O)N[C@@H](C(C)C)C(=O)N[C@@H](CCO)C(=O)N[C@H](CCN)C(=O)N[C@@H](CCCCN)C(=O)O[C@@H]1C` (some centres not stated) [TOLAASIN B]: the MIC with Rhizoctonia solani was 2.56 µg; against Rhodotorula mucilaginosa, more than 5.12 µg; against Priestia megaterium, 2.56 µg; against Rhodococcus fascians, 1.28 µg; against Escherichia coli, more than 5.12 µg; in assay [1], more than 5.12 µg.

For `C/C=C(\NC(=O)[C@H](NC(=O)[C@H](CC(C)C)NC(=O)[C@@H](CCC(N)=O)NC(=O)[C@@H](NC(=O)[C@H](NC(=O)[C@@H](CC(C)C)NC(=O)[C@@H](CO)NC(=O)[C@H](NC(=O)[C@H](CC(C)C)NC(=O)[C@H](CO)NC(=O)[C@H]1CCCN1C(=O)/C(=C/C)NC(=O)CC(O)CCCCC)C(C)C)C(C)C)C(C)C)C(C)C)C(=O)N[C@@H](C(=O)N[C@H](C(=O)N[C@@H](CCO)C(=O)N[C@H](CCN)C(=O)N[C@@H](CCCCN)C(=O)O)[C@@H](C)CC)[C@@H](C)O` (some centres not stated) [TOLAASIN C], the MIC against Rhizoctonia solani was 5.12 µg; against Rhodotorula mucilaginosa, more than 5.12 µg; with Priestia megaterium, more than 5.12 µg; against Rhodococcus fascians it was more than 5.12 µg; with Escherichia coli, more than 5.12 µg; in assay [1], more than 5.12 µg.

In the case of `C/C=C(\NC(=O)[C@H](NC(=O)[C@H](CC(C)C)NC(=O)[C@@H](CCC(N)=O)NC(=O)[C@@H](NC(=O)[C@H](NC(=O)[C@@H](CC(C)C)NC(=O)[C@@H](CO)NC(=O)[C@H](NC(=O)[C@H](CC(C)C)NC(=O)[C@H](CO)NC(=O)[C@H]1CCCN1C(=O)/C(=C/C)NC(=O)CC(O)CCCCC)C(C)C)C(C)C)C(C)C)C(C)C)C(=O)N[C@H]1C(=O)N[C@@H](CC(C)C)C(=O)N[C@@H](CCO)C(=O)N[C@H](CCN)C(=O)N[C@@H](CCCCN)C(=O)O[C@@H]1C` (some centres not stated) [TOLAASIN D], the MIC against Rhizoctonia solani was 0.16 µg; against Rhodotorula mucilaginosa, 2.56 µg; against Priestia megaterium, 0.16 µg; against Rhodococcus fascians it was 0.16 µg; with Escherichia coli it was more than 5.12 µg; in assay [1], more than 5.12 µg.

For the compound `C/C=C(\NC(=O)[C@H](NC(=O)[C@H](CC(C)C)NC(=O)[C@@H](CCC(N)=O)NC(=O)[C@@H](NC(=O)[C@H](NC(=O)[C@@H](CC(C)C)NC(=O)[C@@H](CO)NC(=O)[C@H](NC(=O)[C@H](CC(C)C)NC(=O)[C@H](CO)NC(=O)[C@H]1CCCN1C(=O)/C(=C/C)NC(=O)CC(O)CCCCC)C(C)C)C(C)C)C(C)C)C(C)C)C(=O)N[C@H]1C(=O)N[C@@H](CC(C)C)C(=O)NCC(=O)N[C@H](CCN)C(=O)N[C@@H](CCCCN)C(=O)O[C@@H]1C` (some centres not stated) [TOLAASIN E], the MIC was 5.12 µg with Rhizoctonia solani; more than 5.12 µg in the assay with Rhodotorula mucilaginosa; 2.56 µg against Priestia megaterium; 2.56 µg against Rhodococcus fascians; more than 5.12 µg in the assay with Escherichia coli; more than 5.12 µg in assay [1].

Take `C/C=C(\NC(=O)[C@H](NC(=O)[C@H](CC(C)C)NC(=O)[C@@H](CCC(N)=O)NC(=O)[C@@H](NC(=O)[C@H](NC(=O)[C@@H](CC(C)C)NC(=O)[C@@H](CO)NC(=O)[C@H](NC(=O)[C@H](CC(C)C)NC(=O)[C@H](CO)NC(=O)[C@H]1CCCN1C(=O)/C(=C/C)NC(=O)CC(O)CCCCC)C(C)C)C(C)C)C(C)C)C(C)C)C(=O)N[C@H]1C(=O)N[C@@H]([C@@H](C)CC)C(=O)NCC(=O)N[C@H](CCN)C(=O)N[C@@H](CCCCN)C(=O)O[C@@H]1C` (some centres not stated) [TOLAASIN II]: the MIC against Rhizoctonia solani was 0.64 µg; against Rhodotorula mucilaginosa, 5.12 µg; with Priestia megaterium it was 0.64 µg; with Rhodococcus fascians, 0.64 µg; with Escherichia coli, more than 5.12 µg; in assay [1], more than 5.12 µg.

Consider `C/C=C(\NC(=O)[C@H](NC(=O)[C@H](CC(C)C)NC(=O)[C@@H](CCC(N)=O)NC(=O)[C@@H](NC(=O)[C@H](NC(=O)[C@@H](CC(C)C)NC(=O)[C@@H](CO)NC(=O)[C@H](NC(=O)[C@H](CC(C)C)NC(=O)[C@H](CO)NC(=O)[C@H]1CCCN1C(=O)/C(=C/C)NC(=O)CC(O)CCCCC)C(C)C)C(C)C)C(C)C)C(C)C)C(=O)N[C@H]1C(=O)N[C@@H]([C@@H](C)CC)C(=O)N[C@@H](CCO)C(=O)N[C@H](CCN)C(=O)N[C@@H](CCCCN)C(=O)O[C@@H]1C` (some centres not stated) [TOLAASIN I], for which the MIC in the assay with Rhizoctonia solani is 0.32 µg; against Rhodotorula mucilaginosa, 2.56 µg; against Priestia megaterium, 0.32 µg; in the assay with Rhodococcus fascians, 0.32 µg; in the assay on Escherichia coli, more than 5.12 µg; in assay [1], more than 5.12 µg.
